Experimental data published in ChEMBL document CHEMBL2412952, “2-Substituted 4-hydroxybutanamides as potential inhibitors of γ-aminobutyric acid transporters mGAT1-mGAT4: synthesis and biological evaluation” (Bioorg Med Chem, 2013).
Active and inactive are the calls of the source.

Columns and labels:
Mus musculus [1] = test: Neurotoxicity in albino Swiss CD-1 mouse assessed as mean time spent on the rotarod with 24 rpm at 30 mg/kg, ip after 30 mins by rotarod test (reference value: 60.0 +/- 0.0 seconds); assay type: toxicity, organism-based; parameters: dose 30 mg/kg, route intraperitoneal; details: in vivo, 0.5 h
In short: (§1)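 CD-1 mice trained 3 days on a 2 cm rotarod at 18 rpm, then tested ≥24 h later, 30 min after ip dosing, at 6, 18 and 24 rpm. Failure to stay on for 1 min counted as impairment (fallers/tested; Fisher's exact); mean time on rod also recorded (ANOVA/Dunnett); 8 mice per group.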

Mus musculus [2] = test: Analgesic effect in albino Swiss CD-1 mouse assessed as inhibition of acetic acid-induced writhing at 3.75 mg/kg, ip administered 30 mins prior to acetic acid challenge measured for 30 mins relative to control; assay type: functional; parameters: scale not given: the % may be the effect or the level left; details: route intraperitoneal
In short: (§2)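 Male CD-1 mice (18–25 g), habituated 30 min in beakers, dosed ip (0.5% methylcellulose, 10 ml/kg) 30 min before ip 0.9% acetic acid in saline (10 ml/kg). Writhes counted for 30 min by blinded observers. Effect is % reduction versus vehicle group; ED50 by log-probit; mean ± SEM.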

Mus musculus [3] = test: Analgesic effect in albino Swiss CD-1 mouse assessed as inhibition of acetic acid-induced writhing at 15 mg/kg, ip administered 30 mins prior to acetic acid challenge measured for 30 mins relative to control; assay type: functional; parameters: scale not given: the % may be the effect or the level left; details: route intraperitoneal; in short: as §2
Mus musculus [4] = test: Neurotoxicity in albino Swiss CD-1 mouse assessed as mean time spent on the rotarod with 18 rpm at 30 mg/kg, ip after 30 mins by rotarod test (reference value: 60.0 +/- 0.0 seconds); assay type: toxicity, organism-based; parameters: dose 30 mg/kg, route intraperitoneal; details: in vivo, 0.5 h; in short: as §1
Mus musculus [5] = test: Antinociceptive activity against formalin-induced inflammatory pain in albino Swiss CD-1 mouse assessed as duration of licking response at 30 mg/kg, ip administered 30 mins prior to formalin challenge measured up to 5 mins (reference value: 34.8 +/- 9.4 seconds); assay type: functional; details: route intraperitoneal
In short: (§3)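 Male CD-1 mice, 18–25 g, 6–12 per dose; compound suspended in 0.5% methylcellulose, given ip 30 min before 20 µl of 5% formalin intraplantar into right hind paw. Time spent licking the injected paw scored blind at 0–5 min and 15–30 min. Reduction versus vehicle-treated mice; ED50 by log-probit; mean ± SEM, ANOVA/Dunnett or t-test.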

Mus musculus [6] = test: Analgesic effect in ip dosed albino Swiss CD-1 mouse assessed as inhibition of acetic acid-induced writhing administered 30 mins prior to acetic acid challenge measured for 30 mins; assay type: functional; details: albino Swiss CD-1, ip; in short: as §2
Mus musculus [7] = test: Analgesic activity in albino Swiss CD-1 mouse assessed as reduction in formalin-induced inflammatory pain at 30 mg/kg, ip administered 30 mins prior to formalin challenge measured up to 5 mins relative to control; assay type: functional; in short: as §3
Mus musculus [8] = test: Analgesic activity in albino Swiss CD-1 mouse assessed as reduction in formalin-induced inflammatory pain at 30 mg/kg, ip administered 30 mins prior to formalin challenge measured for 15 to 30 mins relative to control; assay type: functional; parameters: scale not given: the % may be the effect or the level left; details: route intraperitoneal; in short: as §3
Mus musculus [9] = test: Neurotoxicity in albino Swiss CD-1 mouse assessed as mean time spent on the rotarod with 6 rpm at 30 mg/kg, ip after 30 mins by rotarod test (reference value: 60.0 +/- 0.0 seconds); assay type: toxicity, organism-based; parameters: dose 30 mg/kg, route intraperitoneal; details: in vivo, 0.5 h; in short: as §1
Mus musculus [10] = test: Antinociceptive activity against formalin-induced inflammatory pain in albino Swiss CD-1 mouse assessed as duration of licking response at 30 mg/kg, ip administered 30 mins prior to formalin challenge measured for 15 to 30 mins (reference value: 78.8 +/- 15.9 seconds); assay type: functional; details: route intraperitoneal; in short: as §3
Mus musculus [11] = test: Analgesic effect in albino Swiss CD-1 mouse assessed as inhibition of acetic acid-induced writhing at 7.5 mg/kg, ip administered 30 mins prior to acetic acid challenge measured for 30 mins relative to control; assay type: functional; parameters: scale not given: the % may be the effect or the level left; details: route intraperitoneal; in short: as §2
Mus musculus [12] = test: Antinociceptive activity in albino Swiss CD-1 mouse assessed as prolongation of latency time at 30 mg/kg, ip administered 30 mins prior to test by hot plate test; assay type: functional, organism-based; parameters: dose 30 mg/kg
In short: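 Male CD-1 mice given compound ip in 0.5% methylcellulose 30 min before placement on a plate held at 55–56 °C. Latency to hind-paw licking or jumping timed, 30 s cut-off. Compared with vehicle by ANOVA.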

Mus musculus [13] = test: Analgesic activity in albino Swiss CD-1 mouse assessed as reduction in formalin-induced inflammatory pain at 7.5 mg/kg, ip administered 30 mins prior to formalin challenge measured for 15 to 30 mins relative to control; assay type: functional; parameters: scale not given: the % may be the effect or the level left; details: route intraperitoneal; in short: as §3
[14] = biological target: T1, Sodium- and chloride-dependent GABA transporter 1 (Mus musculus, UniProt P31648); test: Inhibition of mouse GAT1-mediated [3H]GABA uptake stably transfected in HEK293 cells; assay type: cell-based
Mus musculus [15] = test: Analgesic activity in albino Swiss CD-1 mouse assessed as reduction in formalin-induced inflammatory pain at 7.5 mg/kg, ip administered 30 mins prior to formalin challenge measured up to 5 mins relative to control; assay type: functional; parameters: scale not given: the % may be the effect or the level left; in short: as §3
Mus musculus [16] = test: Antinociceptive activity against formalin-induced inflammatory pain in albino Swiss CD-1 mouse assessed as duration of licking response at 15 mg/kg, ip administered 30 mins prior to formalin challenge measured up to 5 mins (reference value: 55.4 +/- 6.6 seconds); assay type: functional; details: route intraperitoneal; in short: as §3
Mus musculus [17] = test: Analgesic effect in albino Swiss CD-1 mouse assessed as inhibition of acetic acid-induced writhing at 30 mg/kg, ip administered 30 mins prior to acetic acid challenge measured for 30 mins relative to control; assay type: functional; parameters: scale not given: the % may be the effect or the level left; details: route intraperitoneal; in short: as §2
Mus musculus [18] = test: Antinociceptive activity against formalin-induced inflammatory pain in albino Swiss CD-1 mouse assessed as duration of licking response at 30 mg/kg, ip administered 30 mins prior to formalin challenge measured for 15 to 30 mins (reference value: 111.6 +/- 17.1 seconds); assay type: functional; details: route intraperitoneal; in short: as §3
[19] = Inhibition of mouse GAT4-mediated [3H]GABA uptake stably transfected in HEK293 cells; assay type: cell-based
[20] = biological target: T1, Sodium- and chloride-dependent GABA transporter 1; test: Binding affinity to mouse GAT1 stably transfected in HEK293 cells by NO-711 binding assay; assay type: cell-based
Mus musculus [21] = test: Antinociceptive activity against formalin-induced inflammatory pain in albino Swiss CD-1 mouse assessed as duration of licking response at 30 mg/kg, ip administered 30 mins prior to formalin challenge measured up to 5 mins (reference value: 55.4 +/- 6.6 seconds); assay type: functional; details: route intraperitoneal; in short: as §3
Mus musculus [22] = test: Antinociceptive activity against formalin-induced inflammatory pain in albino Swiss CD-1 mouse assessed as duration of licking response at 7.5 mg/kg, ip administered 30 mins prior to formalin challenge measured for 15 to 30 mins (reference value: 111.6 +/- 17.1 seconds); assay type: functional; details: route intraperitoneal; in short: as §3
Mus musculus [23] = test: Antinociceptive activity against formalin-induced inflammatory pain in albino Swiss CD-1 mouse assessed as duration of licking response at 7.5 mg/kg, ip administered 30 mins prior to formalin challenge measured up to 5 mins (reference value: 55.4 +/- 6.6 seconds); assay type: functional; details: route intraperitoneal; in short: as §3
Mus musculus [24] = test: Analgesic activity in albino Swiss CD-1 mouse assessed as reduction in formalin-induced inflammatory pain at 15 mg/kg, ip administered 30 mins prior to formalin challenge measured up to 5 mins relative to control; assay type: functional; parameters: scale not given: the % may be the effect or the level left; in short: as §3
Mus musculus [25] = test: Analgesic activity in ip dosed albino Swiss CD-1 mouse assessed as reduction in formalin-induced inflammatory pain administered 30 mins prior to formalin challenge measured for 15 to 30 mins; assay type: functional; details: albino Swiss CD-1, ip; in short: as §3
Mus musculus [26] = test: Antinociceptive activity against formalin-induced inflammatory pain in albino Swiss CD-1 mouse assessed as duration of licking response at 15 mg/kg, ip administered 30 mins prior to formalin challenge measured for 15 to 30 mins (reference value: 111.6 +/- 17.1 seconds); assay type: functional; details: route intraperitoneal; in short: as §3
Mus musculus [27] = test: Neurotoxicity in albino Swiss CD-1 mouse assessed as motor impairment at 30 mg/kg, ip after 30 mins by rotarod test; assay type: toxicity, organism-based; parameters: dose 30 mg/kg, route intraperitoneal; details: in vivo, 0.5 h; in short: as §1
Mus musculus [28] = test: Analgesic activity in ip dosed albino Swiss CD-1 mouse assessed as reduction in formalin-induced inflammatory pain administered 30 mins prior to formalin challenge measured up to 5 mins; assay type: functional; details: albino Swiss CD-1, ip; in short: as §3
Mus musculus [29] = test: Analgesic activity in albino Swiss CD-1 mouse assessed as reduction in formalin-induced inflammatory pain at 15 mg/kg, ip administered 30 mins prior to formalin challenge measured for 15 to 30 mins relative to control; assay type: functional; parameters: scale not given: the % may be the effect or the level left; details: route intraperitoneal; in short: as §3
Mus musculus [30] = test: Analgesic effect in albino Swiss CD-1 mouse assessed as inhibition of acetic acid-induced writhing at 20 mg/kg, ip administered 30 mins prior to acetic acid challenge measured for 30 mins relative to control; assay type: functional; parameters: scale not given: the % may be the effect or the level left; details: route intraperitoneal; in short: as §2

IC50 [14] | IC50 [19] | Ki [20] | SMILES | Time (Mus musculus [1]) | Activity (Mus musculus [3]) | Time (Mus musculus [4]) | ED50 (Mus musculus [6]) | Activity (Mus musculus [7]) | Activity (Mus musculus [8]) | Time (Mus musculus [9]) | Activity (Mus musculus [12]) | Activity (Mus musculus [13]) | Time (Mus musculus [16]) | Activity (Mus musculus [17]) | Time (Mus musculus [18]) | Time (Mus musculus [21]) | Time (Mus musculus [22]) | Time (Mus musculus [23]) | Time (Mus musculus [26]) | Activity (Mus musculus [27]) | other results
– | – | – | COc1ccc(C(OCCN2CCC[C@H](C(=O)O)C2)(c2ccc(OC)cc2)c2ccc(OC)cc2)cc1 | 59 s | 70.5% | 56.3 s | 7.1 mg/kg | inactive | 39.5% | 59.6 s | inactive | – | – | – | – | – | – | – | – | – | Activity (Mus musculus [2]): 23.3%; Time (Mus musculus [5]): 35.6 s; Time (Mus musculus [10]): 47.7 s; Activity (Mus musculus [11]): 62.7%
14.8 µM | 33.1 µM | 9.12 µM | O=C(NCc1ccccc1)C(CCO)N1CCC(=C(c2ccccc2)c2ccccc2)CC1 (centres undefined) | 60 s | – | 60 s | – | – | 85.4% | 60 s | inactive | 32.7% | 31 s | 29.8% | 16.3 s | 27.7 s | 75.1 s | 39 s | 39.6 s | Non-toxic | Activity (Mus musculus [15]; route intraperitoneal): 29.6%; Activity (Mus musculus [7]; route intraperitoneal): 50%; Activity (Mus musculus [24]; route intraperitoneal): 44%; ED50 (Mus musculus [25]): 11.1 mg/kg; ED50 (Mus musculus [28]): 27.1 mg/kg; Activity (Mus musculus [29]): 64.5%
9.77 µM | 26.3 µM | 11.5 µM | O=C(NCc1ccc(F)cc1)C(CCO)N1CCC(=C(c2ccccc2)c2ccccc2)CC1 (centres undefined) | 60 s | 28.9% | 60 s | 18.1 mg/kg | inactive | 78.5% | 60 s | inactive | 72.3% | 50.4 s | 79.4% | 24 s | 58.1 s | 30.9 s | 59.9 s | 17.8 s | Non-toxic | Activity (Mus musculus [30]): 69.9%; Activity (Mus musculus [15]): inactive; Activity (Mus musculus [24]): inactive; Activity (Mus musculus [29]): 84.1%
